Here are results for 9 compounds from ChEMBL document CHEMBL1157677, “Silicon switch approach in TRPV1 antagonist MK-056 and its analogues” (Bioorg Med Chem, 2010).

Some results are limits rather than exact numbers.

For assay [1], the target named is T1, Transient receptor potential cation channel subfamily V member 1 (Rattus norvegicus, UniProt O35433). Briefly: Agonist activity at TRPV1 in Sprague-Dawley rat DRG neuron assessed as intracellular 45Ca2+ influx by scintillation counting. In kind it is functional, cell-based.
Assay [2] addresses T1, Transient receptor potential cation channel subfamily V member 1. Put plainly: Antagonist activity at TRPV1 in Sprague-Dawley rat DRG neuron assessed as reduction of capsaicin-stimulated intracellular 45Ca2+ influx by scintillation counting. Type of assay: functional, cell-based. A digest of the protocol:
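Neonatal rat spinal DRG neurons, dissociated with collagenase then trypsin (30 min each, 37 °C), cultured 3 days in horse-serum DME/F12 with C6-glioma-conditioned medium. Neurons were given ⁴⁵Ca²⁺ plus capsaicin with compound for 10 min at room temperature in HEPES (10 mM, pH 7.4) Ca/Mg-free HBSS, then washed and dried.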

Assay [3] has as its target Transient receptor potential cation channel subfamily V member 1 (Rattus norvegicus) (UniProt O35433). Put plainly: Ratio of compound IC50 to ATC-120 IC50 for TRPV1 in Sprague-Dawley rat DRG neuron.
Assay [4] has the same target. Briefly: Ratio of compound IC50 to SC-0030 IC50 for TRPV1 in Sprague-Dawley rat DRG neuron.

T1 sequence (O35433 whole entry): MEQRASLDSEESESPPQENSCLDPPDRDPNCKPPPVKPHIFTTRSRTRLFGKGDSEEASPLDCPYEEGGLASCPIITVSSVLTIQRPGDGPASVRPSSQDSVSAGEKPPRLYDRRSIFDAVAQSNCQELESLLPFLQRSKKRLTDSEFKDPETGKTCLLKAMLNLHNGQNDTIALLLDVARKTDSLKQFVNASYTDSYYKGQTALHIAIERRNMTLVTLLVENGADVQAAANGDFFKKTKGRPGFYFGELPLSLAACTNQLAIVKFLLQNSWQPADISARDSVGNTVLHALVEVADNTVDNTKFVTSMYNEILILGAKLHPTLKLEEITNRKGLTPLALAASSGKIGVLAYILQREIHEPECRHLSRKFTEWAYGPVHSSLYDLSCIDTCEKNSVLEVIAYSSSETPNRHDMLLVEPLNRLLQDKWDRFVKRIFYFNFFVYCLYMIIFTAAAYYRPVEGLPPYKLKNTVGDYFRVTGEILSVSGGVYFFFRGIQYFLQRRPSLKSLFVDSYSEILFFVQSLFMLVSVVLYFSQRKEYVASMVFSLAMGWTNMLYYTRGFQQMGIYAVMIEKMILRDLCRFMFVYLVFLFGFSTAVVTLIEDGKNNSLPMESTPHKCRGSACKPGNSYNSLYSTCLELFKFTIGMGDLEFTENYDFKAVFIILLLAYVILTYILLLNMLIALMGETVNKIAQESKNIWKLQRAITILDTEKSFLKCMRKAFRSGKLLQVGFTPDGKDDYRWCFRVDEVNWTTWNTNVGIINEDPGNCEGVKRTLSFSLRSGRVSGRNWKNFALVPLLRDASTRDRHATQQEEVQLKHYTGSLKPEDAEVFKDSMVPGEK
Sequence of Transient receptor potential cation channel subfamily V member 1 (Rattus norvegicus) (O35433 whole entry): as above

On to `C[C@@H](NC(=S)NCc1ccc([Si](C)(C)C)cc1)c1ccc(NS(C)(=O)=O)cc1`, for which the EC50 in assay [1] was > 100 µM. Moreover, in assay [2], the IC50 is 0.21 µM. The Ratio IC50 in assay [3] and in assay [4] was 4 each time.

As to `CC[Si](C)(C)c1ccc(CNC(=S)N[C@H](C)c2ccc(NS(C)(=O)=O)cc2)cc1`, the EC50 in assay [1] was > 100 µM. In addition, the concentration for half-maximal inhibition (IC50) in assay [2] was determined as 0.67 µM.

For `CC[Si](CC)(CC)c1ccc(CNC(=S)NCc2ccc(NS(C)(=O)=O)cc2)cc1`, the EC50 in assay [1] was > 100 µM. Further, the IC50 in assay [2] was 3.1 µM.

For `C[Si](C)(C)c1ccc(CNC(=S)NCc2ccc(NS(C)(=O)=O)c(F)c2)cc1`, the EC50 in assay [1] is > 100 µM. Besides, the IC50 in assay [2] was determined as 0.16 µM. Further, the Ratio IC50 in assay [3] and in assay [4] was 4 in each case.

As for `CC[Si](CC)(CC)c1ccc(CNC(=S)N[C@H](C)c2ccc(NS(C)(=O)=O)cc2)cc1`, the EC50 in assay [1] is > 100 µM. The IC50 in assay [2] is 1.5 µM.

As for `C[C@@H](NC(=S)NCc1ccc(C(C)(C)C)cc1)c1ccc(NS(C)(=O)=O)cc1`, in assay [1], the EC50 is > 100 µM. In addition, the IC50 in assay [2] worked out at 0.05 µM.

Turning to `CC[Si](C)(C)c1ccc(CNC(=S)NCc2ccc(NS(C)(=O)=O)cc2)cc1`, the EC50 in assay [1] is > 100 µM. For the same compound, in assay [2], the IC50 worked out at 1.2 µM.

In the case of `CC(C)(C)c1ccc(CNC(=S)NCc2ccc(NS(C)(=O)=O)c(F)c2)cc1`, in assay [1], the EC50 was > 100 µM. For the same compound, the IC50 in assay [2] is 0.04 µM.

Turning to `C[Si](C)(C)c1ccc(CNC(=S)NCc2ccc(NS(C)(=O)=O)cc2)cc1`, in assay [1], the EC50 was > 100 µM. In assay [2], the IC50 was determined as 0.15 µM.
